The values below come from PMC11792172 (Journal of natural products, 2025).

One may read the IC50 as the midpoint of a concentration-inhibition curve.

In experiment [1] the test system is Na+/K+-ATPase (NKA). Put plainly: Na+/K+-ATPase activity assay. The conditions noted are these: for effect on NKA at a high concentration: high concentration (>100 μM), Figure 3. The format is biochemical. In short, it runs like this: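 Luminescent ADP detection read out enzyme activity by quantifying the ADP formed during the enzymatic first half-reaction. Assays were run in triplicate and were representative of three independent experiments. IC50 was obtained from dose-response curves by nonlinear regression.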

Experiment [2] concerns MDA-MB-231 breast cancer cells. Nature of the experiment: Cytotoxicity assay. The experiment is classed as cell-based. Particulars: Homo sapiens, MDA-MB-231, 72 h, read-out: IC50, inhibition of viability, MDA-MB-231.
The subject of experiment [3] is OVCAR3 ovarian cancer cells. Nature of the experiment: Cytotoxicity assay. The experiment is classed as cell-based. Particulars: Homo sapiens, OVCAR-3, 72 h, read-out: IC50, inhibition of viability, OVCAR3.
Experiment [4] relates to OVCAR5 ovarian cancer cells. Nature of the experiment: Cytotoxicity assay. The format is cell-based. Particulars: Homo sapiens, OVCAR-5, 72 h, read-out: IC50, inhibition of viability, OVCAR5.
Experiment [5] has as its system MDA-MB-435 melanoma cells. Put plainly: Cytotoxicity assay. The format is cell-based. The conditions noted are these: Homo sapiens, MDA-MB-435, 72 h, read-out: IC50, inhibition of viability, MDA-MB-435.
The target in experiment [6] is Na+/K+-ATPase (NKA). The conditions noted are these: read-out: IC50, inhibition of NKA activity, cited from earlier work.

Each structure is given as a SMILES string. Where two headings read alike, the source gives them in different places.

Turning to `CO[C@H]1C[C@H](O[C@H]2CC[C@@]3(C)[C@@H](C2)C[C@@H]2O[C@]24[C@@H]3[C@H](OC(C)=O)C(=O)[C@]2(C)[C@@H](C3=CC(=O)OC3)CC[C@]42O)O[C@@H](C)[C@@H]1OC(C)=O` [1a, (−)-11,4′-di-O-acetylcryptanoside A], the “effect on NKA at a high concentration” value in the experiment with Na+/K+-ATPase (NKA) [1] was “activate NKA”.

Consider `CC(=O)O[C@H]1C(=O)[C@@]2(C)[C@H]([C@H](OC(=O)c3ccccc3)[C@]3(O)C[C@H](OC(=O)[C@H](O)[C@@H](NC(=O)c4ccccc4)c4ccccc4)C(C)=C1C3(C)C)[C@]1(OC(C)=O)CO[C@@H]1C[C@@H]2O` [Paclitaxel, paclitaxel], for which the IC50 came out at 3.8 ± 0.1 nM in experiment [2], 4.9 ± 0.1 nM in experiment [3], 7.3 ± 0.1 nM in experiment [4] and 1.9 ± 0.1 nM in experiment [5].

For the compound `CO[C@H]1C[C@H](O[C@H]2CC[C@@]3(C)[C@@H](C2)C[C@@H]2O[C@]24[C@@H]3[C@H](O)C(=O)[C@]2(C)[C@@H](C3=CC(=O)OC3)CC[C@]42O)O[C@@H](C)[C@@H]1O` [compound 1, (−)-Cryptanoside A], the IC50 at Na+/K+-ATPase (NKA) [6] (data reported previously) was 1200 ± 100 nM.

As for `CO[C@H]1C[C@H](O[C@H]2CC[C@@]3(C)[C@@H](C2)C[C@@H]2O[C@]24[C@@H]3[C@H](O)C(=O)[C@]2(C)[C@H](C3=CC(=O)OC3)CC[C@]42O)O[C@@H](C)[C@@H]1O` [compound 2, (−)-17-epi-cryptanoside A], the half-inhibitory concentration (IC50) at Na+/K+-ATPase (NKA) [1] (read-out: IC50, inhibition of NKA activity) was greater than 20000 nM.

Consider `C[C@]12CC[C@H]3[C@@H](C=CC4=CC(=O)[C@H](O)C[C@@]43C)[C@@H]1CC[C@@H]2C(=O)O` [compound 3, (+)-2-hydroxyandrosta-4,6-diene-3-one-17-carboxylic acid], for which the “effect on NKA at a high concentration” value with Na+/K+-ATPase (NKA) [1] was “activate NKA”.

On to `C[C@H]1O[C@@H](O[C@H]2[C@@H](O)C[C@H](O[C@H]3[C@@H](O)C[C@H](O[C@H]4CC[C@@]5(C)[C@H](CC[C@@H]6[C@@H]5C[C@@H](O)[C@]5(C)[C@@H](C7=CC(=O)OC7)CC[C@]65O)C4)O[C@@H]3C)O[C@@H]2C)C[C@H](O)[C@@H]1O` [digoxin], for which the IC50 at Na+/K+-ATPase (NKA) [6] was 230 ± 20 nM.
